Screens deposited in PubChem by several laboratories.
TMEM16A inh = inhibitors of mouse TMEM16A calcium-activated chloride channel | Q8BHY3 | HEK293 TMEM16A/YFP iodide influx fluorescence, ionomycin | normalized B-score (activity score, 25-100; higher = stronger inhibition) at 10 µM | 1.2% of 310,000 active | AID 588511;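 active means ratio plate-corrected score three or more library SD toward inhibition, starting fluorescence score within five deviations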;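 further: score derived from kinetic fluorescence span divided by baseline fluorescence per well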
CHT inh = inhibits the human high affinity choline transporter. Q9GZV3. CHT-expressing cells, membrane potential dye, choline response; active compounds read low. B-score at 10 µM. 0.86% of 310,000 active. AID 488975;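 active means B-score over 3 SD under the library average, and starting fluorescence ratio not unusually high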;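 further: choline stimulus applied at its EC90 after an EC20 pre-addition; B-score computed on integrated fluorescence ratio after choline addition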
VIM-2 inh = blocks Pseudomonas aeruginosa VIM-2 metallo-beta-lactamase; purified VIM-2, nitrocefin hydrolysis, epi-absorbance fluorescence; inhibition, % at 5.6 µM; 0.89% of 290,000 active;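 active means inhibition above the mean of all tested compounds plus 3 SD, cutoff set per screening run, cut at about 7.5% in these data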;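 further: red hydrolysis product quenches plate fluorescence so inhibitors raise well fluorescence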
IMP-1 inh = inhibitors of Pseudomonas aeruginosa IMP-1 metallo-beta-lactamase; purified IMP-1, nitrocefin hydrolysis, epi-absorbance fluorescence; inhibition, % at 5.6 µM; 0.45% of 290,000 active; AID 1556;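 active means inhibition above the mean plus 3 SD of all compounds in the same screening run, cut at about 4.5% in these data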
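System: purified IMP-1; amount: IMP-1 0.2 nM before substrate addition; compound: single dose, 5.6 µM; times: 25 °C, 15 min preincubation, 25 min reaction; signal: Epi-absorbance via hydrolysed-nitrocefin quenching of white-plate fluorescence, 480/530 nm, EDTA stop; benchmarks: DMSO with and without IMP-1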
ANO1 activ = activators or potentiators of mouse TMEM16A chloride channel; HEK293 TMEM16A/YFP-H148Q/I152L, iodide quench fluorescence; active compounds read low; B-score at 10 µM; 0.3% of 340,000 active; Q8BHY3;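 active means fluorescence-ratio B-score plate-corrected deviation score at least 3 library SD below zero, with starting fluorescence score within 5 deviations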;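 further: channel opened by trigger with iodide after compound preincubation; score built on the fluorescence ratio of max minus min over baseline; more negative score means more quench and so TMEM16A activation or potentiation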
CHT PAM = human CHT allosteric activation; Q9GZV3; CHT-expressing cells, membrane potential dye, choline EC20; active compounds read high; LV-AA mutant CHT in HEK293 cells; B-score at 10 µM; 0.49% of 310,000 active; AID 488977;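 active means initial fluorescence not abnormally high and integrated response B-score, plate-corrected, over 3 SD above library mean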
CHT inh conf = human CHT inhibition, confirmatory screen | CHT activity remaining % of control (active compounds read low), % at 10 µM | 70% of 2,400 active | AID 493221 | shares compounds with CHT inh | CHT-expressing cells, choline membrane potential dye; LV-to-AA substituted CHT, HEK293 cells;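 active means choline transporter activity left, mean of duplicates at 10 µM, below buffer-only control mean minus 3 SD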;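 further: depolarization triggered by choline at its EC90 following an EC20 pre-addition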
HEK293 CHT ctr = CHT inhibitor counter-screen hit in parental HEK293 cells; membrane potential ratio readout (active if shifted either direction beyond buffer ±3SD; no single direction) at 10 µM; membrane potential dye, choline response; active = decrease or increase beyond buffer ±3SD; 4% of 2,400 active; AID 493222; shares compounds with CHT inh;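 further: parental cells lack the transporter so any hit is non-specific; ratio is peak minus trough fluorescence over baseline after EC90 choline challenge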
Numbers stand for hits; – = inactive; · = not tested or not shown. This is a sample that favours compounds with a hit; in the whole collection about 3.4% have one here.

SMILES | TMEM16A inh | CHT inh | VIM-2 inh | IMP-1 inh | ANO1 activ | CHT PAM | CHT inh conf | HEK293 CHT ctr
C=CCn1c(SC2CCOC2=O)nc2scc(C3CC3)c2c1=O (configuration not stated) | – | -5.71 | – | – | – | – | 47.2% | –
Fc1ccc(-c2nc3c(-c4ccccc4)cnn3cc2CCN2CCOCC2)cc1 | – | -10 | – | – | – | – | 22% | –
COc1ccc(-c2nc3ccc(C(=O)NCCCN4CCOCC4)cc3nc2-c2ccc(OC)cc2)cc1 | – | -5.1 | – | – | – | – | 53% | –
Cc1ccc(S(=O)(=O)Nc2ccccc2F)cc1C(=O)NCc1ccco1 | · | · | · | · | – | · | · | ·
Cc1cc(Nc2ccc(O)cc2)n2c(nc3ccccc32)c1C#N | – | – | – | – | – | – | · | ·
COc1ccc(-c2csc(NC(=O)CCN3C(=O)C4CC=CCC4C3=O)n2)cc1OC (configuration not stated) | – | – | · | · | – | – | · | ·
CN1CCN(CCOCCOc2ccc(Br)cc2Cl)CC1 | – | -6.7 | – | – | – | – | 56% | –
CC(C)(C)NCC(O)c1cc(O)cc(O)c1 (configuration not stated) | – | -5.9 | – | – | – | – | 45% | –
C[N+](C)(C)CC=O | – | -6 | · | · | – | – | 22% | –
Cc1nc(Oc2ccccc2)c2ccccc2n1 | – | -6.97 | – | – | – | – | – | –
COc1ccc(CCNC(=O)c2cccc(S(=O)(=O)N3CCc4ccccc4C3)c2)cc1 | · | · | · | · | – | · | · | ·
O=C(NCC(=O)N1CCN(S(=O)(=O)c2c(F)cccc2F)CC1)c1ccccc1F | · | · | · | · | – | · | · | ·
O=C1NC(=O)/C(=C/c2cccc3ccccc23)S1 | – | -4.99 | – | – | – | – | 62.2% | –
COc1cccc(CN(C)C(=O)c2cccc(S(=O)(=O)NCc3ccccc3)c2)c1OC | – | – | · | · | – | – | · | ·
O=C(CCN1N=C(c2ccccc2)CCC1=O)NCC1COc2ccccc2O1 (configuration not stated) | – | – | – | – | – | – | · | ·
CCN1CCN(CCNC(=O)c2ccc3nc(-c4cccc(C)c4)c(-c4cccc(C)c4)nc3c2)CC1 | – | -8.7 | – | – | – | – | 36% | –
N#C/C(=C\c1ccc(O)c(Br)c1)C(=O)NCc1ccccc1 | – | -6.42 | – | – | – | – | 63.5% | –
Cc1ccccc1N(C)S(=O)(=O)c1ccc2[nH]cc(C(=O)NCC3CCCO3)c(=O)c2c1 (configuration not stated) | – | -7 | – | – | – | – | 68% | –
CCSc1nnc(NC(=O)C(C)(C(F)(F)F)C(F)(F)F)s1 | – | -8.8 | – | – | – | – | 70% | –
Cc1cccc(S(=O)(=O)Nc2ccc(-n3c(C)nc4ccccc4c3=O)cc2)c1 | – | – | · | · | – | – | · | ·
OCCC1CN(C2CCN(c3ccccc3)CC2)CCN1Cc1ccc(F)c(F)c1 (configuration not stated) | – | – | – | – | – | – | · | ·
CC(C(=O)N1CCc2ccccc2C1)N1C(=O)c2ccccc2C1=O (configuration not stated) | – | – | – | – | – | – | · | ·
CC(C)c1ccc(/C=C(\NC(=O)c2ccccc2)C(=O)NCCCn2ccnc2)cc1 | – | -8.17 | – | – | – | – | 22.7% | –
CCOC(=O)[C@H]1[C@H]2COc3ccc(C)cc3[C@@H]2N2C(=O)c3ccccc3NC(=O)[C@@]12C | – | – | · | · | – | – | · | ·
CS(=O)(=O)CC(=O)Nc1ccc2nc3n(c(=O)c2c1)CCCCC3 | – | – | – | – | – | – | · | ·
